Experimental data reported in ChEMBL document CHEMBL1138606, “The discovery of tropane derivatives as nociceptin receptor ligands for the management of cough and anxiety” (Bioorg Med Chem Lett, 2009).
Active and inactive are the calls of the source. The calls are words filed in the database; no cut-off is given here.

What was measured:
Nociceptin receptor [1] = target: T1, Nociceptin receptor (Homo sapiens, UniProt P41146); experiment: Displacement of [125I][Tyr14]nociceptin from human cloned NOP receptor expressed in CHO cells; type: cell-based
Mu-type opioid receptor [2] = target: T2, Mu-type opioid receptor (Homo sapiens, UniProt P35372); experiment: Displacement of [3H]diprenorphine from human mu opioid receptor expressed in CHO cells; type: cell-based
Nociceptin receptor [3] = target: T1, Nociceptin receptor; experiment: Agonist activity at human NOP assessed as stimulation of GDP-induced [35S]GTPgammaS binding; type: functional
Method in brief: (§1)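 Functional agonism measured as enhancement of [35S]GTPγS binding in the presence of GDP, using membranes from cells transfected with the receptor. Values are means of 2–3 experiments.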

Mu-type opioid receptor [4] = target: T2, Mu-type opioid receptor; experiment: Agonist activity at human mu opioid assessed as stimulation of GDP-induced [35S]GTPgammaS binding; type: functional; method in brief: as §1
Mu-type opioid receptor [5] = target: T2, Mu-type opioid receptor; experiment: Binding affinity to human mu opioid assessed as stimulation of GDP-induced [35S]GTPgammaS binding at 10 uM; type: functional
Method in brief: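 Agonist function read as enhancement of [35S]GTPγS binding to receptor-expressing membranes in the presence of GDP. Percent stimulation is given at 10 µM test compound. Values are means of at least 2–3 experiments.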

[6] = target: T3, Nuclear receptor subfamily 1 group I member 2 (Homo sapiens, UniProt O75469); experiment: Activity at human PXR assessed as induction of CYP3A4 activity in human hepatocytes at 1 uM relative to rifampicin; type: cell-based, Hepatocyte
T3 sequence (O75469 whole entry): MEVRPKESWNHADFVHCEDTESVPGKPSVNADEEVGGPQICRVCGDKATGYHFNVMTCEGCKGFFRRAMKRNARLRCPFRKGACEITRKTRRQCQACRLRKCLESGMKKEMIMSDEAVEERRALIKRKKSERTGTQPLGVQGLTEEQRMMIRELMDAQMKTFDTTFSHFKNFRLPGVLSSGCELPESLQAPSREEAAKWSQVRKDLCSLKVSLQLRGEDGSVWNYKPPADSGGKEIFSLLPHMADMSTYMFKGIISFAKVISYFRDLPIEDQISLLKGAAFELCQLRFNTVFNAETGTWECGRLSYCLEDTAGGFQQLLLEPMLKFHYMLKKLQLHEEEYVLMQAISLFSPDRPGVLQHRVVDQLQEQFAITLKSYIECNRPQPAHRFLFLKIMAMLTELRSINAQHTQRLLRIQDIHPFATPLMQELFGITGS

Cavia porcellus [7] = experiment: Antitussive activity against capsaicin-induced cough in po dosed Hartley guinea pig model after 2 hrs; type: functional
Nociceptin receptor [8] = target: T1, Nociceptin receptor; experiment: Agonist activity at human NOP assessed as stimulation of GDP-induced [35S]GTPgammaS binding at 10 uM; type: functional
Method in brief: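 Functional agonism measured as enhancement of [35S]GTPγS binding in the presence of GDP, using membranes from cells transfected with the receptor. […] Values are means of 2–3 experiments.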

[9] = target: Kappa-type opioid receptor (Homo sapiens, UniProt P41145); experiment: Displacement of [3H]diprenorphine from human kappa opioid receptor expressed in CHO cells; type: cell-based
[10] = target: Delta-type opioid receptor (Homo sapiens, UniProt P41143); experiment: Displacement of [3H]diprenorphine from human delta opioid receptor expressed in CHO cells; type: cell-based
Rattus norvegicus [11] = experiment: Anxiolytic activity in po dosed CD rats assessed as suppression of conditioned paw licking administered twice per day for 14 days measured after 2 hrs of last dose; type: functional
Cavia porcellus [12] = species: Cavia porcellus; experiment: Anxiolytic activity in Dunkin-Hartley guinea pig pup assessed as reduction in number of vocalization produced due to separation measured after 2 hrs; type: functional
[13] = AUC (0 to 24 hrs) in rat at 3 mg/kg, po; type: ADME, organism-based; parameters: time < 24 hr, dose 3 mg/kg, route oral; details: plasma
[14] = Cmax in rat at 3 mg/kg, po; type: ADME, organism-based; parameters: dose 3 mg/kg, route oral; details: in vivo
[15] = Half life in rat at 3 mg/kg, po; type: ADME, organism-based; parameters: dose 3 mg/kg, route oral; details: in vivo
[16] = Oral bioavailability in rat at 3 mg/kg; type: ADME, organism-based; details: in vivo
[17] = Clearance in rat at 3 mg/kg, po; type: ADME, organism-based; parameters: dose 3 mg/kg, route oral; details: in vivo
Rattus norvegicus [18] = experiment: Volume of distribution at steady state in rat at 3 mg/kg, po; type: ADME, organism-based; parameters: dose 3 mg/kg, route oral; details: in vivo
Cavia porcellus [19] = experiment: Antitussive activity against capsaicin-induced cough in po dosed Hartley guinea pig model after 2 hrs in presence J113397; type: functional, organism-based
Cavia porcellus [20] = experiment: Antitussive activity against capsaicin-induced cough in po dosed Hartley guinea pig model after 2 hrs in presence naltrexone; type: functional, organism-based
Cavia porcellus [21] = experiment: Antitussive activity against capsaicin-induced cough in po dosed Hartley guinea pig model after 2 hrs in presence naloxone; type: functional, organism-based

T2 sequence (P35372 whole entry): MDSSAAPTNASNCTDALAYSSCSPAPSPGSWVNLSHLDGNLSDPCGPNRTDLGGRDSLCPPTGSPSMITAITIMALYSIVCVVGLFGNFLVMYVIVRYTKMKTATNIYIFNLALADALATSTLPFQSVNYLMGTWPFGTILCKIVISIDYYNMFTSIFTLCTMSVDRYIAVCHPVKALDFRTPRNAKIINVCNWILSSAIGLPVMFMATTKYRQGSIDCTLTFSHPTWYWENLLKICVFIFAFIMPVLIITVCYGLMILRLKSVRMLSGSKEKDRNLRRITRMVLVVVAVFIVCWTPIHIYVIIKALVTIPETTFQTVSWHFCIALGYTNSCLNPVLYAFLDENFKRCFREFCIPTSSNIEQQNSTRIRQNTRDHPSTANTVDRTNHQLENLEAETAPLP
T1 sequence (P41146 whole entry): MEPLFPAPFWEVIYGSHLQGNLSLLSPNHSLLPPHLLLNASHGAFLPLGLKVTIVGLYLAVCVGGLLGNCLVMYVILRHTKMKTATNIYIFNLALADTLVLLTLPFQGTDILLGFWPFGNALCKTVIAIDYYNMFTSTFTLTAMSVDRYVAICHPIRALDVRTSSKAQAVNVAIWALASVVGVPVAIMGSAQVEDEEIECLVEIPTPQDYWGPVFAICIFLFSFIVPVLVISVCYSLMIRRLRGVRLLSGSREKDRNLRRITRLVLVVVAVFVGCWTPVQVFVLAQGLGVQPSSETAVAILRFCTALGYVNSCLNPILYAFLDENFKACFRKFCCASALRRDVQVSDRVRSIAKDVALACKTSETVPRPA
Sequence of Delta-type opioid receptor (P41143 whole entry): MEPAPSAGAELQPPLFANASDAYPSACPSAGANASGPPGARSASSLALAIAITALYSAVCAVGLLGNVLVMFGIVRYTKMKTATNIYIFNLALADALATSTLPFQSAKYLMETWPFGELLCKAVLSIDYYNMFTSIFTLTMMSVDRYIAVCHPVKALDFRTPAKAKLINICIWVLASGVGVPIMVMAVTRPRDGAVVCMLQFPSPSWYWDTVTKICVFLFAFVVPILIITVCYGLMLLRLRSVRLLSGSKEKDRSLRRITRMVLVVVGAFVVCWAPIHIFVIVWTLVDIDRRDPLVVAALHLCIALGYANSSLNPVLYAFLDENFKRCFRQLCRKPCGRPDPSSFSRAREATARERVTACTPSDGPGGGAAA
Sequence of Kappa-type opioid receptor (P41145 whole entry): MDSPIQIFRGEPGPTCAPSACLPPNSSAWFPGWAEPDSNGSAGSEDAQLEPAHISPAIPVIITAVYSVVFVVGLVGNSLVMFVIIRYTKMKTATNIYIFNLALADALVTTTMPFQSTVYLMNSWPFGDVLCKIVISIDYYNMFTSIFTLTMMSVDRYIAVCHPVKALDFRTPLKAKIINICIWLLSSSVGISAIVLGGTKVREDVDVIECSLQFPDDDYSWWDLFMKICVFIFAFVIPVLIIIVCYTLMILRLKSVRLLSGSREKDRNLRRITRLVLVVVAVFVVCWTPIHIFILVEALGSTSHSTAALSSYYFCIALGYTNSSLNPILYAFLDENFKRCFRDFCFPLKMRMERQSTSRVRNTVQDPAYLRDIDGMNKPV

Row | SMILES | Ki (Nociceptin receptor [1]) [nM] | Ki (Mu-type opioid receptor [2]) [nM] | also measured
1 | NC1(c2ccccc2)CC2CCC(C1)N2C(c1ccccc1Cl)c1ccccc1Cl (centres undefined) | 4 | 458 | EC50 (Nociceptin receptor [3]): 76 nM; EC50 (Mu-type opioid receptor [4]): 4520 nM
2 | Cc1ccc(C(c2ccccc2Cl)N2C3CCC2CC(O)(C2CCCC2)C3)c(Cl)c1 (centres undefined) | 1.9 | 104 | EC50 (Nociceptin receptor [3]): 16 nM; EC50 (Mu-type opioid receptor [4]): 709 nM
3 | FCC1(c2ccccc2)CC2CCC(C1)N2C(c1ccccc1Cl)c1ccccc1Cl (centres undefined) | 3150 | – | –
4 | Cc1ccnc(C2(O)CC3CCC(C2)N3C(c2ccccc2Cl)c2ccc(C)cc2Cl)c1 (centres undefined) | 7.3 | 708 | –
5 | Cc1ccc(C(c2ccccc2Cl)N2C3CCC2CC(O)(C2CCCN2Cc2ccccc2)C3)c(Cl)c1 (centres undefined) | 14 | 1550 | –
6 | OC1CC2CCC(C1)N2C(c1ccccc1Cl)c1ccccc1Cl (stereo in doubt; 12a) | 1090 | – | –
7 | COC1(c2ccccc2)CC2CCC(C1)N2C(c1ccccc1Cl)c1ccccc1Cl (centres undefined) | 8 | 636 | EC50 (Nociceptin receptor [3]): 50 nM; EC50 (Mu-type opioid receptor [4]): 545 nM
8 | Cc1ccnc(C2(O)C3CCC2CN(C(c2ccccc2Cl)c2ccccc2Cl)C3)c1 (centres undefined) | 385 | 3590 | –
9 | Cc1ccc(C(c2ccccc2Cl)N2C3CCC2CC(O)(C2=NCCCN2)C3)c(Cl)c1 (centres undefined) | 3 | 622 | EC50 (Nociceptin receptor [3]): 62 nM; Activity (Mu-type opioid receptor [5]): 29%
10 | OC1(c2cncs2)CC2CCC(C1)N2C(c1ccccc1Cl)c1ccccc1Cl (stereo in doubt; 11b) | 19 | 1490 | –
11 | OC1(c2cncs2)CC2CCC(C1)N2C(c1ccccc1Cl)c1ccccc1Cl (stereo in doubt; 12b) | 3000 | – | –
12 | C[C@H]1CN(C(c2ccccc2)c2ccccc2)CC[C@@]1(O)c1ccccc1 | 1570 | – | –
13 | CCNC(=O)C1(c2ccccc2)CC2CCC(C1)N2C(c1ccccc1Cl)c1ccccc1Cl (centres undefined) | 7 | 215 | Ratio [6]: 1.49
14 | OCC1(c2ccccc2)CC2CCC(C1)N2C(c1ccccc1Cl)c1ccccc1Cl (centres undefined) | 6 | 627 | EC50 (Nociceptin receptor [3]): 136 nM; EC50 (Mu-type opioid receptor [4]): 2140 nM
15 | OC1(c2ccccc2)CC2CCC(C1)N2C(c1ccccc1)c1ccccc1 (centres undefined) | – | 94 | Activity (Cavia porcellus [7]): inactive
16 | OC1(c2ccccc2)CC2CCCC(C1)N2C(c1ccccc1)c1ccccc1 (centres undefined) | 7.5 | 514 | Activity (Nociceptin receptor [8]): 101%
17 | O=C(NC1(c2ccccc2)CC2CCC(C1)N2C(c1ccccc1Cl)c1ccccc1Cl)C1CC1 (centres undefined) | 11 | 996 | EC50 (Nociceptin receptor [3]): 35 nM; Activity (Mu-type opioid receptor [5]): 25%
18 | Clc1ccccc1C(c1ccccc1Cl)N1C2CCC1CC(c1ccccc1)(c1nc[nH]n1)C2 (centres undefined) | 5.3 | 100 | –
19 | N#CC1(c2ccccc2)CC2CCC(C1)N2C(c1ccccc1Cl)c1ccccc1Cl (centres undefined) | 100 | – | –
20 | CNC(=O)NC1(c2ccccc2)CC2CCC(C1)N2C(c1ccccc1Cl)c1ccccc1Cl (centres undefined) | 2 | 27 | –
21 | COC(=O)NC1(c2ccccc2)CC2CCC(C1)N2C(c1ccccc1Cl)c1ccccc1Cl (centres undefined) | 6 | 576 | EC50 (Nociceptin receptor [3]): 54 nM; EC50 (Mu-type opioid receptor [4]): 782 nM
22 | NC(=O)C1(c2ccc(Br)cc2)CC2CCC(C1)N2C(c1ccccc1Cl)c1ccccc1Cl (centres undefined) | 40 | – | Ratio [6]: 0.05
23 | NC(=O)c1ccc(C2(C(N)=O)CC3CCC(C2)N3C(c2ccccc2Cl)c2ccccc2Cl)cc1 (centres undefined) | 678 | – | Ratio [6]: 0.05

Row | SMILES | Ki (Nociceptin receptor [1]) [nM] | Ki (Mu-type opioid receptor [2]) [nM] | also measured
24 | CC(C)NC(=O)C1(c2ccccc2)CC2CCC(C1)N2C(c1ccccc1Cl)c1ccccc1Cl (centres undefined) | 10 | 333 | Ratio [6]: 2.21
25 | Cc1ccc(C(c2ccccc2Cl)N2C3CCC2CC(O)(c2cccc(F)c2)C3)c(Cl)c1 (centres undefined) | 2.7 | 57 | EC50 (Nociceptin receptor [3]): 16 nM; EC50 (Mu-type opioid receptor [4]): 894 nM
26 | O=C(O)C1(c2ccccc2)CC2CCC(C1)N2C(c1ccccc1Cl)c1ccccc1Cl (centres undefined) | 3 | 123 | –
27 | NC(=O)C1(c2ccc(F)cc2)CC2CCC(C1)N2C(c1ccccc1Cl)c1ccccc1Cl (centres undefined) | 16 | 126 | EC50 (Nociceptin receptor [3]): 14 nM; EC50 (Mu-type opioid receptor [4]): 947 nM; Ki [9]: 752 nM; Ki [10]: 1040 nM; ED50 (Cavia porcellus [7]): 0.03 mg/kg; ED50 (Rattus norvegicus [11]): 2.7 mg/kg; ED50 (Cavia porcellus [12]): 0.2 mg/kg; Ratio [6]: 0.27; AUC(0-t) at 24 h [13]: 1.27 µM·h; Cmax [14]: 250 nM; half-life [15]: 1.8 h; bioavailability [16]: 45%; CL/F [17]: 33 mL/min/kg; Vdss (Rattus norvegicus [18]): 1.8 L/kg
28 | NC(=O)C1(c2ccc(OC(F)(F)F)cc2)CC2CCC(C1)N2C(c1ccccc1Cl)c1ccccc1Cl (centres undefined) | 285 | – | Ratio [6]: 0.1
29 | Cc1ccc(C(c2ccccc2Cl)N2C3CCC2CC(O)(c2ccncn2)C3)c(Cl)c1 (centres undefined) | 5.2 | 535 | EC50 (Nociceptin receptor [3]): 50 nM; EC50 (Mu-type opioid receptor [4]): 1690 nM
30 | CC(O)CNC(=O)C1(c2ccccc2)CC2CCC(C1)N2C(c1ccccc1Cl)c1ccccc1Cl (centres undefined) | 11 | 57 | Ratio [6]: 2.38
31 | OC1(c2cccnn2)CC2CCC(C1)N2C(c1ccccc1Cl)c1ccccc1Cl (stereo in doubt; 11c) | 10 | 470 | –
32 | CNC(=O)C1(c2ccccc2)CC2CCC(C1)N2C(c1ccccc1Cl)c1ccccc1Cl (centres undefined) | 4.9 | 50 | Ratio [6]: 1.29
33 | Cc1ccc(C(c2ccccc2Cl)N2C3CCC2CC(O)(CCCO)C3)c(Cl)c1 (centres undefined) | 7.4 | 306 | –
34 | OC1(c2cccnc2)C2CCC1CN(C(c1ccccc1Cl)c1ccccc1Cl)C2 (centres undefined) | 908 | 7260 | –
35 | OC1(c2cccnc2)CC2CCC(C1)N2C(c1ccccc1Cl)c1ccccc1Cl (centres undefined) | 3 | 42 | –
36 | OC1(c2cccnn2)CC2CCC(C1)N2C(c1ccccc1Cl)c1ccccc1Cl (stereo in doubt; 12c) | 3760 | – | –
37 | OC1(c2ccccc2)CC2CCC(C1)N2C(c1ccccc1Cl)c1ccccc1Cl (centres undefined) | 3.4 | 22 | EC50 (Mu-type opioid receptor [4]): 337 nM; Ki [9]: 109 nM; Ki [10]: 3140 nM; ED50 (Cavia porcellus [7]): 0.4 mg/kg; ED50 (Rattus norvegicus [11]): 1.4 mg/kg; ED50 (Cavia porcellus [12]): 0.4 mg/kg; Activity (Cavia porcellus [19]): inactive; Activity (Cavia porcellus [20]): Active; Activity (Cavia porcellus [21]): Active
38 | O/N=C/C1(c2ccccc2)CC2CCC(C1)N2C(c1ccccc1Cl)c1ccccc1Cl (centres undefined) | 20 | 601 | EC50 (Nociceptin receptor [3]): 107 nM; Activity (Mu-type opioid receptor [5]): 29%
39 | OC1CC2CCC(C1)N2C(c1ccccc1Cl)c1ccccc1Cl (stereo in doubt; 11a) | 198 | – | –
40 | Cc1ccc(C(c2ccccc2Cl)N2C3CCC2CC(O)(C2CCNC2=O)C3)c(Cl)c1 (centres undefined) | 3.6 | 781 | EC50 (Nociceptin receptor [3]): 48 nM; Activity (Mu-type opioid receptor [5]): 60%
41 | COCCNC(=O)C1(c2ccccc2)CC2CCC(C1)N2C(c1ccccc1Cl)c1ccccc1Cl (centres undefined) | 8.2 | 60 | Ratio [6]: 2.35
42 | NC(=O)C1(c2ccc(Cl)cc2)CC2CCC(C1)N2C(c1ccccc1Cl)c1ccccc1Cl (centres undefined) | 31 | 55 | Ratio [6]: 0.05
43 | COc1ccc(C2(C(N)=O)CC3CCC(C2)N3C(c2ccccc2Cl)c2ccccc2Cl)cc1 (centres undefined) | 22 | 59 | Ratio [6]: 0.06
44 | COc1ccc(CC2(O)CC3CCC(C2)N3C(c2ccccc2Cl)c2ccc(C)cc2Cl)nc1 (centres undefined) | 13 | 384 | EC50 (Nociceptin receptor [3]): 90 nM; Activity (Mu-type opioid receptor [5]): 31%
45 | C[C@@H]1CN(C(c2ccccc2)c2ccccc2)CC[C@@]1(O)c1ccccc1 | 142 | 738 | Activity (Nociceptin receptor [8]): 70%
